M1 antag: antagonists of rat M1 muscarinic receptor | B-score at 10 µM | P08482 | 3.4% of 64,000 active | AID 628 | CHO-M1 cells, Fluo-4 calcium, ACh EC80 antagonist mode; active compounds read low;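 active = calcium fluorescence response, raw or row-and-column corrected B-score, differing from the plate sample mean either way at a set confidence level, mostly lower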
S1P1 ag pot: activates or potentiates agonism at human S1P1 receptor | P21453 | S1P1 CRE-bla cells, forskolin, beta-lactamase FRET, potentiator mode; S1P1 agonist co-added at EC20, 2 nM; 100% = saturating reference agonist, 0% = basal | activation, % at 9.5 µM | 0.57% of 56,000 active;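 active = activation above a cutoff set at the mean activation of all tested compounds plus 3 SD, cut at about 54% in these data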;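 also: forskolin at 4 µM as EC80 and the EC20 agonist is SEW2871; 100% = SEW2871 at its EC100 plus forskolin at EC80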
RORa activator: activators of human nuclear receptor RORA | P35398 | CHO-K1 Gal4-RORA LBD luciferase reporter, luminescence; percent increase over mock-subtracted basal signal | activation, % at 10 µM | 1.5% of 65,000 active;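 active = activation above the mean of all tested compounds plus 3 SD, cut at about 49% in these data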;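 also: 0% = DMSO-treated RORA cells and 100% = added signal equal to DMSO minus mock-transfected cells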
S1P3 agonist: S1P3 (human) receptor agonism; Q99500; S1P3 NFAT-BLA reporter cells, FRET ratio; relative to 1 µM S1P, basal subtracted; activation, % at 4.5 µM; 0.1% of 60,000 active; AID 373;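 active = activation above the screen-wide mean plus 3 SD, cut at about 4.5% in these data, passing the limit was not always enough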
Target sequence (Q99500 whole entry, looked up): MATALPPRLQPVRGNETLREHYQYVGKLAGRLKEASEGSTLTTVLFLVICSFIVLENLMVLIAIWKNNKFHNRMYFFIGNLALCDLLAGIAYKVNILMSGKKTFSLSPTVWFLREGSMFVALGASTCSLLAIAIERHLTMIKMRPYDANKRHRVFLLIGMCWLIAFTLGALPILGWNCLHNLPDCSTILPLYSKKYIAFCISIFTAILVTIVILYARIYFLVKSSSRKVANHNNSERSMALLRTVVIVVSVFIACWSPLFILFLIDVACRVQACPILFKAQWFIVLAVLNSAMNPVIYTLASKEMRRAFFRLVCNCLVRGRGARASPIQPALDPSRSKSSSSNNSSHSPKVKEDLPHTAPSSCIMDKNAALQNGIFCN
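Measure – % activation relative to 1 µM S1P (100%), per plate · System – stable CHO line with human S1P3, Gα16, NFAT-BLA reporter · Timing – cells plated overnight, compound 4 h 37 °C, substrate 2 h RT · Technique – fluorescent BLA substrate, ex 405 nm, em 460/535 nm ratio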
M1 ag: agonists of M1 muscarinic receptor; CHO-M1 cells, Fluo-4 calcium fluorescence, agonist mode; active compounds read high; B-score at 10 µM; 3% of 64,000 active; AID 626;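 active = fluorescence rise, raw or as B-score row- and column-corrected plate score, outside the 99.7% band of its plate's samples, either direction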
SF1 activator: SF-1 (human) activation; Q13285; CHO-K1 Gal4-SF-1 LBD luciferase reporter; % increase over DMSO SF-1-specific signal; activation, % at 10 µM; 1.9% of 65,000 active;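 active = activation above the mean activation of all tested compounds plus 3 SD, cut at about 50% in these data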
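Assay system: CHO-K1 cells co-transfected with Gal4 DBD–human SF-1 LBD, 5xGal4 luciferase reporter; doses: 10 µM only; incubation: 20 h compound exposure at 37 °C after 1 h cell settling; signal: luciferase light emission; evaluation: percent activation versus DMSO; repeats: one test per compound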
M1 agonist conf: confirmation of rat M1 muscarinic receptor agonists; 19% of 1,700 active; fluorescence change (max-min) at 10 µM; CHO-M1 cells, Fluo-4 calcium fluorescence, agonist mode; actives lie on both sides; shares compounds with M1 ag; AID 1488;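 active = fluorescence change differs from the solvent-only DMSO control mean at a set confidence level in both duplicate runs; inconclusive = differs from solvent-only control mean in just one of two runs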;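 also: an EC20 dose of acetylcholine follows compound addition during the same imaging run; raw fluorescence intensity difference in instrument units with no normalization to controls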
M4 ag counter: rat M4 muscarinic agonism, M1 counter-screen; shares compounds with M1 ag; fluorescence change (max-min) at 10 µM; AID 1741; CHO M4/Gqi5 cells, Fluo-4 calcium fluorescence, agonist mode; actives lie on both sides; 9% of 1,700 active;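 active = fluorescence change differing from the plate's solvent-only control wells at 99.7% confidence in both duplicates, whether higher or lower; inconclusive = differs from solvent controls in only one of two duplicates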
Active calls of the source: *; ? = inconclusive; nt = not tested or not shown. Sampled rows, rich in hits. Any-hit rate of the full collection: about 8.8%.

SMILES	M1 antag	S1P1 ag pot	RORa activator	S1P3 agonist	M1 ag	SF1 activator	M1 agonist conf	M4 ag counter
Nc1nc(NC(=O)Cc2ccccc2)nn1-c1ccccc1	-0.315	-18.6	-6.2	-1.1	-0.786	2.6	nt	nt
O=C(NCCc1ccc(Cl)cc1)C1CCN(S(=O)(=O)N2CCCCC2)CC1	-0.632	25.8	-21.1	1.1	1.88*	-0.5	?	-72.4
O=C(NCc1ccco1)C(NS(=O)(=O)c1cccc2nsnc12)c1ccccc1 (stereo not given)	-2.57	-10.6	4.1	0.4	0.485	-26.8	nt	nt
CN(C)c1ccc(C2C=C(c3ccc(Cl)cc3OC(F)F)Nc3ncnn32)cc1 (stereo not given)	0.0117	-32.9	26.3	1.3	17.8*	-13.1	84.5*	59.6
Cc1nn(-c2ccc(Cl)cc2)c2[nH]c(=O)c(CNCc3ccc4c(c3)OCO4)cc12	-0.878	-5.0	-14.9	-0.1	1.27	5.4	nt	nt
Cc1ccc2c(c1)nnn2C1CCN(CC(=O)Nc2ccccc2N2CCOCC2)CC1	-0.0469	-42.1	2.7	-0.5	2.91*	1.8	-11.6	-5.69
Cc1noc(C)c1COC(=O)c1cccc(S(=O)(=O)N2CCCCCC2)c1	-2.22	51.1	-24.8	-0.6	3.06*	-31.9	-16.8	-39
CCOC(=O)C(C(=O)OCC)[C@@H]1CS(=O)(=O)C[C@H]1C(C(=O)OCC)C(=O)OCC	-2.4	-5.2	-4.9	0.0	0.58	-11.7	nt	nt
COc1ccc(CN2CCN(C(=O)c3ccco3)CC2)cc1	0.48	-8.4	-20.0	1.1	-0.589	0.5	nt	nt
CCOc1cc(S(=O)(=O)NC2CCCC2)ccc1Cl	-0.33	nt	-14.7	-1.7	8.92*	9.4	4.7	-12.9
O=C(c1cccn2c(=O)c3ccc(Cl)cc3nc12)N1CCN(Cc2ccc3c(c2)OCO3)CC1	-1.11	nt	17.8	nt	3.58	9.4	nt	nt
COc1ccccc1N1CCN(C(=O)CSc2nc3ccccc3c(=O)n2CC2CCCO2)CC1 (stereo not given)	-2.56	8.5	-17.3	-0.4	9.71*	16.2	-1.53	-6.15
CCOC(=O)c1c(-c2ccccc2)nnn1-c1nc(OCC)nc(N2CCCCC2)n1	-1.94	-3.7	35.0	-0.4	6.55*	10.3	-29.2*	?
CC(=O)N(c1ccccc1)c1c(F)c(F)c(F)c(F)c1F	0.206	0.6	5.6	-0.3	3.92*	16.7	-7.18	-0.878
COc1ccccc1N(C)S(=O)(=O)c1ccc(C(=O)OCC(=O)NCc2ccco2)cc1	-0.65	-3.8	9.3	0.0	6.86*	11.8	-18.9	-38.2
CCSc1nc2cc(C(=O)OC)ccc2c(=O)n1CC	0.0277	nt	1.9	-0.3	0.43	9.4	nt	nt
CCO/C(C)=N/n1c2nc3ccccc3nc2c2c(=O)n(C3CCCC3)c(C)nc21	-0.502	-2.5	31.0	-1.2	9.43*	33.3	?	-41
CC(OC(=O)c1cccs1)C(=O)NCC1CCCO1 (stereo not given)	1.2	-8.5	9.0	0.1	-0.0708	6.1	nt	nt
CC(C)OC(=O)c1c(NC(=O)c2cccs2)sc2c1CCCC2	0.36	-16.4	7.8	-1.1	0.368	-7.9	nt	nt
O=C(c1ccccc1)c1c[nH]c2cc3c(cc2c1=O)OCCO3	-0.318	nt	40.4	nt	-1.37	50.0*	nt	nt
O=C(Nc1ccccc1C(=O)NC(Cc1c[nH]c2ccccc12)C(=O)O)c1ccco1 (stereo not given)	0.0127	-11.9	-3.6	-0.8	-2.59*	6.3	-28.1*	-67.1
COCCCNC(=O)C12CCC(C)(C(=O)C1)C2(C)C (stereo not given)	0.453	nt	2.7	0.1	-0.128	17.6	nt	nt
CC(C)CCNC(=O)CN(C(=O)CCC(=O)Nc1ccccn1)c1ccc2c(c1)OCO2	nt	-11.5	18.5	0.0	nt	1.2	nt	nt
O=S(=O)(Nc1ccccn1)c1ccc(Cl)cc1	1.29	-6.8	-3.4	-1.1	0.143	-4.0	nt	nt

Bioassay records from PubChem.
